Where two headings read alike, the source gives them in different places. Marks after values point to notes of the source that are not given here.
Columns and labels:
[1] = NCT02093728 and NCT02046850; cited from earlier work
[2] = Renal impairment study: excretion in urine and blood dialysate; format: in vivo, human
How it was run: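 Subjects were ESRD patients on haemodialysis or healthy subjects with creatinine clearance >80 mL/min, each given 50 mg orally while fasted. ESRD patients were dosed once after dialysis and, after a washout of ≥7 days, once 1 h before dialysis. Urine was collected predose and in intervals to 72 h. Dialysate spot samples were taken every 30 min, and parameters were derived by the area under the excretion rate curve method. Analysis was by LC-MS/MS.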

plasma proteins = experiment: Unbound fraction in plasma; format: in vitro ADME, human; settings: healthy subjects; for fu,av: 50 mg, median (min-max)
How it was run: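 Unbound fraction was measured in human plasma by ultrafiltration after a single oral dose. Ultrafiltrate was analysed by LC-MS/MS in MRM mode with carbon-13 internal standards. Within each subject, the mean percentage unbound from 3 results was applied to all of that subject's samples to give the average fraction unbound (fu,av).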

[3] = format: in vivo, human; settings: for t1/2: arithmetic mean (SD); for AUC, geometric least-squares mean / Cmax, geometric least-squares mean: fixed-effect ANOVA; for Cmax / MRAUC (metabolite-to-parent AUC ratio) / MRCmax (metabolite-to-parent Cmax ratio) / AUCu / Cmax,u: geometric mean (gCV%); for tmax: median (min-max); for AUCu / Cmax,u: unbound
[4] = Hepatic impairment study: excretion in urine; format: in vivo, human
How it was run: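 Urine from hepatic-impairment and healthy subjects was collected at −12 to 0 h predose, then 0–6, 6–12, 12–24, 24–36 and 36–48 h, and every 24 h to 120 h after a single oral dose. Dosing followed an overnight fast, with fasting until 4 h postdose. Analytes were measured by LC-MS/MS (positive electrospray, MRM) against carbon-13 internal standards.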

[5] = format: in vivo, human; settings: for t1/2: arithmetic mean (SD); for tmax: median (min-max)
[6] = ESRD, treatment period 1 (50 mg after dialysis)
[7] = ESRD, treatment period 2 (50 mg 1 h before dialysis)
[8] = severe hepatic impairment, 20 mg
[9] = healthy subjects, 50 mg, geometric mean (gCV%)
[10] = mild hepatic impairment, 50 mg, geometric mean (gCV%)
[11] = moderate hepatic impairment, 50 mg (N = 6) or 25 mg (N = 2), geometric mean (gCV%)
[12] = moderate hepatic impairment, 50 mg dose only
[13] = moderate hepatic impairment, 50 or 25 mg

O=C(NOCCO)c1cc2nc[nH]c2c(F)c1Nc1ccc(Br)cc1Cl [N‐desmethyl selumetinib]
AUC and Cmax as percentage of the parent compound [1]: ~7%
dose excreted in dialysate ([2]; ESRD, dosed 1 h before dialysis): 0.089%
fraction excreted in urine ([2]; healthy subjects, 50 mg): 0.73%
median unbound fraction (plasma proteins; in both studies): ~0.6%
fu,av (plasma proteins; hepatic impairment study): 0.61 (0.54‐0.70) ^j %
fu,av (plasma proteins; renal impairment study): 0.688 (0.659‐0.712) ^e %
Cmax, ESRD/Healthy Ratio (90%CI) ([3]; ESRD treatment period 1 vs healthy): 84.48 (61.60, 115.86) %
AUC, ESRD/Healthy Ratio (90%CI) ([3]; ESRD treatment period 1 vs healthy, 50 mg): 91.95 (67.73, 124.83) %
AUC lower when dosed before vs after dialysis ([3]; ESRD, 50 mg): 10%
Cmax lower when dosed before vs after dialysis ([3]; ESRD, 50 mg): 15%
t1/2 [3, 6]: 6.28 (2.87) ^d h
AUC, geometric least-squares mean [3, 6]: 171.0 ng·h/mL
Cmax [3, 6]: 45.1 (40.4) ng/mL
tmax [3, 6]: 1.25 (0.50‐3.00) h
Cmax, geometric least-squares mean ([3]; ESRD, treatment period 1): 45.15 ng/mL
MRAUC (metabolite-to-parent AUC ratio) ([3]; ESRD, treatment period 1): 0.0864 (45.9) ^d
MRCmax (metabolite-to-parent Cmax ratio) ([3]; ESRD, treatment period 1): 0.0623 (42.8)
t1/2 [3, 7]: 5.79 (2.52) ^d h
Cmax [3, 7]: 38.5 (57.7) ng/mL
tmax [3, 7]: 1.50 (1.00‐2.00) h
MRAUC (metabolite-to-parent AUC ratio) ([3]; ESRD, treatment period 2): 0.0930 (48.6) ^d
MRCmax (metabolite-to-parent Cmax ratio) ([3]; ESRD, treatment period 2): 0.0759 (35.9)
t1/2 ([3]; healthy subjects, 50 mg): 5.41 (1.40) h
AUC, geometric least-squares mean ([3]; healthy subjects, 50 mg): 185.9 ng·h/mL
Cmax ([3]; healthy subjects, 50 mg): 53.4 (52.1) ng/mL
tmax ([3]; healthy subjects, 50 mg): 1.50 (1.00‐3.00) h
Cmax, geometric least-squares mean ([3]; healthy subjects): 53.45 ng/mL
MRAUC (metabolite-to-parent AUC ratio) ([3]; healthy subjects): 0.0710 (38.4)
MRCmax (metabolite-to-parent Cmax ratio) ([3]; healthy subjects): 0.0619 (32.9)
AUCu [3, 6]: 2.10 (19.2) ^e ng·h/mL
Cmax,u [3, 6]: 0.561 (14.8) ^e ng/mL
AUCu ([3]; healthy subjects, 50 mg): 1.72 (14.4) ^e ng·h/mL
Cmax,u ([3]; healthy subjects, 50 mg): 0.619 (8.5) ^e ng/mL
dose excreted in urine ([4]; healthy subjects, 50 mg): 0.78%
dose excreted in urine ([4]; mild hepatic impairment, 50 mg): 0.64%
dose excreted in urine ([4]; moderate hepatic impairment): 0.20%
dose excreted in urine [4, 8]: 0.09%
AUC(0–t)/dose, geometric least-squares mean ([5]; healthy subjects, 50 mg): 4.841 ng·h/mL/mg
Cmax/dose, geometric least-squares mean ([5]; healthy subjects, 50 mg): 1.809 ng/mL/mg
t1/2 ([5]; healthy subjects, 50 mg): 9.24 (3.33) h
AUC(0–t)/dose [5, 9]: 4.84 (43.4) ng·h/mL/mg
Cmax/dose [5, 9]: 1.81 (57.0) ng/mL/mg
tmax ([5]; healthy subjects, 50 mg): 1.00 (1.00‐2.00) h
AUC(0-t)/dose lower than in healthy subjects ([5]; mild hepatic impairment): 49%
Cmax/dose lower than in healthy subjects ([5]; mild hepatic impairment): 56%
AUC(0–t)/dose, geometric least-squares mean ([5]; mild hepatic impairment, 50 mg): 2.445 ng·h/mL/mg
Cmax/dose, geometric least-squares mean ([5]; mild hepatic impairment, 50 mg): 0.8041 ng/mL/mg
t1/2 ([5]; mild hepatic impairment, 50 mg): 5.18 (1.51) ^f h
AUC(0–t)/dose [5, 10]: 2.45 (41.1) ng·h/mL/mg
Cmax/dose [5, 10]: 0.804 (57.7) ng/mL/mg
tmax ([5]; mild hepatic impairment, 50 mg): 1.50 (1.00‐4.00) h
AUC(0–t)/dose, Hepatic impairment/healthy ratio (90%CI) ([5]; mild vs healthy): 50.51 (28.28, 90.19) %
Cmax/dose, Hepatic impairment/healthy ratio (90%CI) ([5]; mild vs healthy): 44.44 (25.70, 76.85) %
AUC(0-t)/dose lower than in healthy subjects ([5]; moderate hepatic impairment): 62%
Cmax/dose lower than in healthy subjects ([5]; moderate hepatic impairment): 70%
AUC(0–t)/dose [5, 11]: 1.83 (129.6) ng·h/mL/mg
Cmax/dose [5, 11]: 0.548 (102.8) ng/mL/mg
t1/2 [5, 12]: 7.72 (2.92) ^i h
tmax [5, 12]: 1.25 (1.00‐1.50) ^f h
AUC(0–t)/dose, geometric least-squares mean [5, 13]: 1.826 ng·h/mL/mg
Cmax/dose, geometric least-squares mean [5, 13]: 0.5485 ng/mL/mg
AUC(0–t)/dose, Hepatic impairment/healthy ratio (90%CI) ([5]; moderate vs healthy): 37.72 (21.12, 67.37) %
Cmax/dose, Hepatic impairment/healthy ratio (90%CI) ([5]; moderate vs healthy): 30.31 (17.53, 52.42) %
MRCmax (metabolite-to-parent Cmax ratio) ([5]; severe hepatic impairment, 20 mg (N = 3), geometric mean (gCV%)): 0.00778 (29.2) ^h
Cmax/dose ([5]; severe hepatic impairment, 20 mg, geometric mean (gCV%)): 0.173 (44.3) ng/mL/mg
tmax [5, 8]: 2.00 (1.50‐2.00) ^h

From publication PMC5412920 (Journal of Clinical Pharmacology, 2016)
